Results pooled from the literature.
Lines come from different studies, so protocols differ.
Target: Glycogen synthase kinase-3 alpha (GSK3A, Homo sapiens, UniProt P49840)

CO[C@@H]1[C@H](N(C)C(=O)c2ccccc2)C[C@H]2O[C@]1(C)n1c3ccccc3c3c4c(c5c6ccccc6n2c5c31)C(=O)NC4  inhibition (enzyme activity, inhibitor; 1 µM): 14%
C[C@H]1CC[C@H](n2c3cnccc3c3cnc(Nc4ccc5c(n4)CCN(C(=O)CO)C5)nc32)CC1  remaining signal (cell-free assay; 1 µM): 35%
C=CC(=O)N1CCC([C@@H]2CCNc3c(C(N)=O)c(-c4ccc(Oc5ccccc5)cc4)nn32)CC1  inhibition (enzyme activity, inhibitor; 1 µM): 2%
CC(=O)ON=C1C=CC(=C(C#N)c2ccccc2)C=C1  activity vs control (enzyme activity, inhibitor, ADP detection; 20 µM): 94%
CCCCC(=O)Nc1ccc(-c2ccc3ncn(CCC)c(=O)c3c2)cn1  remaining binding (binding, competition with immobilised ligand; 0.5 µM): 94%
COc1ccc2oc(-c3ccc4nc(N)oc4c3)c/c(=N\c3ccccc3NC(=O)CCN)c2c1  remaining binding (binding; 1 µM): 94%
C1=C/COCc2cc(ccc2OCCN2CCCC2)Nc2nccc(n2)-c2cccc(c2)COC/1  remaining binding (binding; 0.1 µM): 100%
Cc1cc(O)c(-c2ccc([C@@H](C)CN(C)C)cc2)c2c1[nH]c(=O)c1sccc12  inhibition (enzyme activity, inhibitor; 0.1 µM): -5.76%
Cc1ccc(NC(=O)c2ccnc(C(F)(F)F)c2)cc1-c1cc(OCCO)nc(N2CCOCC2)c1  remaining binding (binding; 1 µM): 100%
